Test results as given in ChEMBL document CHEMBL4689842, “EUbOPEN Chemogenomics Library wave 1” (2021).

System: U2OS
Assay: Multiplex assay against U2OS
Type: toxicity, cell-based
Settings: human
Method in brief: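 Hoechst33342, BioTracker Green Microtubule Cytoskeleton Dye, MitoTracker Red and Annexin V Alexa Fluor 680 were added to live cells at seeding, and imaging on a CQ1 microscope at 37°C and 5% CO2 followed compound addition. Gating by CellPathfinder machine learning separated cells into Hoechst high-intensity objects or normal cells, then normal cells into healthy, pyknosed or fragmented nuclei, then pyknosed cells into mitotic or apoptotic. Per cents of healthy-nucleus cells are reported for the tubulin, mitochondrial-mass and membrane-permeability phenotypes.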

[1] = 12 h, 1 µM, compound concentration 1 uM, replicate 1
[2] = 12 h, 1 µM, compound concentration 1 uM, replicate 2
[3] = 12 h, 10 µM, compound concentration 10 uM, replicate 1
[4] = 12 h, 10 µM, compound concentration 10 uM, replicate 2
[5] = 24 h, 1 µM, compound concentration 1 uM, replicate 1
[6] = 24 h, 1 µM, compound concentration 1 uM, replicate 2
[7] = 24 h, 10 µM, compound concentration 10 uM, replicate 1
[8] = 24 h, 10 µM, compound concentration 10 uM, replicate 2
[9] = 48 h, 1 µM, compound concentration 1 uM, replicate 1
[10] = 48 h, 1 µM, compound concentration 1 uM, replicate 2
[11] = 48 h, 10 µM, compound concentration 10 uM, replicate 1
[12] = 48 h, 10 µM, compound concentration 10 uM, replicate 2

## CCn1cc(-c2ccnc3[nH]c(-c4cccc(CN(C)C)c4)cc23)c(-c2ccc(NC(=O)N(C)C)cc2)n1 [GSK-1070916]
[1]
  Population Apoptotic (%): 25%
  Population Fragmented Nuclei (%): 4%
  Population Healthy Nuclei (%): 91%
  Population Hoechst High Intensity Objects (%): 2%
  Population Membrane Permeable-Phenotype (%): 28%
  Population Mitochondria Different-Phenotype (%): 17%
  Population Mitotic Cells (%): 75%
  Population Normal (%): 97%
  Population Pyknosed Nuclei (%): 3%
  Population Tubulin-Different-Phenotype (%): 24%
  Total Cell Count: 141
[2]
  Population Apoptotic (%): 100%
  Population Fragmented Nuclei (%): 12%
  Population Healthy Nuclei (%): 86%
  Population Hoechst High Intensity Objects (%): 14%
  Population Membrane Permeable-Phenotype (%): 30%
  Population Mitochondria Different-Phenotype (%): 35%
  Population Mitotic Cells (%): 0%
  Population Normal (%): 85%
  Population Pyknosed Nuclei (%): 1%
  Population Tubulin-Different-Phenotype (%): 26%
  Total Cell Count: 97
[3]
  Population Apoptotic (%): 50%
  Population Fragmented Nuclei (%): 12%
  Population Healthy Nuclei (%): 62%
  Population Hoechst High Intensity Objects (%): 9%
  Population Membrane Permeable-Phenotype (%): 32%
  Population Mitochondria Different-Phenotype (%): 44%
  Population Mitotic Cells (%): 49%
  Population Normal (%): 90%
  Population Pyknosed Nuclei (%): 24%
  Population Tubulin-Different-Phenotype (%): 99%
  Total Cell Count: 207
[4]
  Population Apoptotic (%): 48%
  Population Fragmented Nuclei (%): 24%
  Population Healthy Nuclei (%): 48%
  Population Hoechst High Intensity Objects (%): 16%
  Population Membrane Permeable-Phenotype (%): 37%
  Population Mitochondria Different-Phenotype (%): 67%
  Population Mitotic Cells (%): 51%
  Population Normal (%): 83%
  Population Pyknosed Nuclei (%): 27%
  Population Tubulin-Different-Phenotype (%): 100%
  Total Cell Count: 76
[5]
  Population Apoptotic (%): 38%
  Population Fragmented Nuclei (%): 6%
  Population Healthy Nuclei (%): 81%
  Population Hoechst High Intensity Objects (%): 2%
  Population Membrane Permeable-Phenotype (%): 15%
  Population Mitochondria Different-Phenotype (%): 27%
  Population Mitotic Cells (%): 61%
  Population Normal (%): 97%
  Population Pyknosed Nuclei (%): 12%
  Population Tubulin-Different-Phenotype (%): 15%
  Total Cell Count: 141
[6]
  Population Apoptotic (%): 40%
  Population Fragmented Nuclei (%): 8%
  Population Healthy Nuclei (%): 83%
  Population Hoechst High Intensity Objects (%): 18%
  Population Membrane Permeable-Phenotype (%): 22%
  Population Mitochondria Different-Phenotype (%): 63%
  Population Mitotic Cells (%): 60%
  Population Normal (%): 81%
  Population Pyknosed Nuclei (%): 8%
  Population Tubulin-Different-Phenotype (%): 18%
  Total Cell Count: 92
[7]
  Population Apoptotic (%): 65%
  Population Fragmented Nuclei (%): 13%
  Population Healthy Nuclei (%): 45%
  Population Hoechst High Intensity Objects (%): 16%
  Population Membrane Permeable-Phenotype (%): 50%
  Population Mitochondria Different-Phenotype (%): 85%
  Population Mitotic Cells (%): 34%
  Population Normal (%): 83%
  Population Pyknosed Nuclei (%): 40%
  Population Tubulin-Different-Phenotype (%): 98%
  Total Cell Count: 216
[8]
  Population Apoptotic (%): 64%
  Population Fragmented Nuclei (%): 17%
  Population Healthy Nuclei (%): 36%
  Population Hoechst High Intensity Objects (%): 18%
  Population Membrane Permeable-Phenotype (%): 63%
  Population Mitochondria Different-Phenotype (%): 87%
  Population Mitotic Cells (%): 35%
  Population Normal (%): 81%
  Population Pyknosed Nuclei (%): 45%
  Population Tubulin-Different-Phenotype (%): 100%
  Total Cell Count: 72

## Cc1cc(C)c(S(=O)(=O)N(Cc2ccc(-c3cccc(S(C)(=O)=O)c3)cc2)Cc2ccc(C(F)(F)F)o2)c(C)c1
[1]
  Population Apoptotic (%): 50%
  Population Fragmented Nuclei (%): 9%
  Population Healthy Nuclei (%): 84%
  Population Hoechst High Intensity Objects (%): 7%
  Population Membrane Permeable-Phenotype (%): 4%
  Population Mitochondria Different-Phenotype (%): 18%
  Population Mitotic Cells (%): 50%
  Population Normal (%): 92%
  Population Pyknosed Nuclei (%): 6%
  Population Tubulin-Different-Phenotype (%): 12%
  Total Cell Count: 77
[2]
  Population Apoptotic (%): 66%
  Population Fragmented Nuclei (%): 15%
  Population Healthy Nuclei (%): 80%
  Population Hoechst High Intensity Objects (%): 6%
  Population Membrane Permeable-Phenotype (%): 3%
  Population Mitochondria Different-Phenotype (%): 21%
  Population Mitotic Cells (%): 33%
  Population Normal (%): 93%
  Population Pyknosed Nuclei (%): 3%
  Population Tubulin-Different-Phenotype (%): 27%
  Total Cell Count: 72
[3]
  Population Apoptotic (%): 31%
  Population Fragmented Nuclei (%): 8%
  Population Healthy Nuclei (%): 81%
  Population Hoechst High Intensity Objects (%): 5%
  Population Membrane Permeable-Phenotype (%): 58%
  Population Mitochondria Different-Phenotype (%): 27%
  Population Mitotic Cells (%): 68%
  Population Normal (%): 94%
  Population Pyknosed Nuclei (%): 10%
  Population Tubulin-Different-Phenotype (%): 85%
  Total Cell Count: 104
[4]
  Population Apoptotic (%): 0%
  Population Fragmented Nuclei (%): 14%
  Population Healthy Nuclei (%): 77%
  Population Hoechst High Intensity Objects (%): 22%
  Population Membrane Permeable-Phenotype (%): 3%
  Population Mitochondria Different-Phenotype (%): 3%
  Population Mitotic Cells (%): 100%
  Population Normal (%): 77%
  Population Pyknosed Nuclei (%): 8%
  Population Tubulin-Different-Phenotype (%): 11%
  Total Cell Count: 81
[5]
  Population Apoptotic (%): 40%
  Population Fragmented Nuclei (%): 10%
  Population Healthy Nuclei (%): 82%
  Population Hoechst High Intensity Objects (%): 3%
  Population Membrane Permeable-Phenotype (%): 3%
  Population Mitochondria Different-Phenotype (%): 13%
  Population Mitotic Cells (%): 60%
  Population Normal (%): 96%
  Population Pyknosed Nuclei (%): 7%
  Population Tubulin-Different-Phenotype (%): 9%
  Total Cell Count: 89
[6]
  Population Apoptotic (%): 0%
  Population Fragmented Nuclei (%): 14%
  Population Healthy Nuclei (%): 80%
  Population Hoechst High Intensity Objects (%): 1%
  Population Membrane Permeable-Phenotype (%): 5%
  Population Mitochondria Different-Phenotype (%): 18%
  Population Mitotic Cells (%): 100%
  Population Normal (%): 98%
  Population Pyknosed Nuclei (%): 5%
  Population Tubulin-Different-Phenotype (%): 32%
  Total Cell Count: 86
[7]
  Population Apoptotic (%): 41%
  Population Fragmented Nuclei (%): 11%
  Population Healthy Nuclei (%): 71%
  Population Hoechst High Intensity Objects (%): 6%
  Population Membrane Permeable-Phenotype (%): 47%
  Population Mitochondria Different-Phenotype (%): 32%
  Population Mitotic Cells (%): 58%
  Population Normal (%): 93%
  Population Pyknosed Nuclei (%): 17%
  Population Tubulin-Different-Phenotype (%): 87%
  Total Cell Count: 133
[8]
  Population Apoptotic (%): 14%
  Population Fragmented Nuclei (%): 15%
  Population Hoechst High Intensity Objects (%): 10%
  Population Membrane Permeable-Phenotype (%): 5%
  Population Mitochondria Different-Phenotype (%): 10%
  Population Mitotic Cells (%): 85%
  Population Normal (%): 89%
  Population Pyknosed Nuclei (%): 13%
  Population Tubulin-Different-Phenotype (%): 15%
  Total Cell Count: 109
[9]
  Population Apoptotic (%): 64%
  Population Fragmented Nuclei (%): 6%
  Population Healthy Nuclei (%): 83%
  Population Hoechst High Intensity Objects (%): 3%
  Population Membrane Permeable-Phenotype (%): 1%
  Population Mitochondria Different-Phenotype (%): 7%
  Population Mitotic Cells (%): 35%
  Population Normal (%): 96%
  Population Pyknosed Nuclei (%): 9%
  Population Tubulin-Different-Phenotype (%): 4%
  Total Cell Count: 116
[10]
  Population Apoptotic (%): 50%
  Population Fragmented Nuclei (%): 9%
  Population Healthy Nuclei (%): 84%
  Population Hoechst High Intensity Objects (%): 2%
  Population Membrane Permeable-Phenotype (%): 6%
  Population Mitochondria Different-Phenotype (%): 25%
  Population Mitotic Cells (%): 50%
  Population Normal (%): 97%
  Population Pyknosed Nuclei (%): 5%
  Population Tubulin-Different-Phenotype (%): 34%
  Total Cell Count: 123
[11]
  Population Apoptotic (%): 55%
  Population Fragmented Nuclei (%): 9%
  Population Healthy Nuclei (%): 72%
  Population Hoechst High Intensity Objects (%): 3%
  Population Membrane Permeable-Phenotype (%): 24%
  Population Mitochondria Different-Phenotype (%): 24%
  Population Mitotic Cells (%): 45%
  Population Normal (%): 96%
  Population Pyknosed Nuclei (%): 18%
  Population Tubulin-Different-Phenotype (%): 55%
  Total Cell Count: 181
[12]
  Population Apoptotic (%): 25%
  Population Fragmented Nuclei (%): 7%
  Population Healthy Nuclei (%): 82%
  Population Membrane Permeable-Phenotype (%): 6%
  Population Mitochondria Different-Phenotype (%): 10%
  Population Mitotic Cells (%): 75%
  Population Pyknosed Nuclei (%): 10%
  Population Tubulin-Different-Phenotype (%): 13%
  Total Cell Count: 148
